The record followed here is ChEMBL document CHEMBL3751707, “Silicon Incorporated Morpholine Antifungals: Design, Synthesis, and Biological Evaluation” (ACS Med Chem Lett, 2015).

Converted amounts (≈) assume the structure as drawn.

In series [1] the test system is Candida albicans. The series is described as follows: Antifungal activity against Candida albicans ATCC 10231 after 24 to 36 hrs by broth microdilution method. In kind it is functional, organism-based. In a few lines:
(§1)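 CLSI broth microdilution against yeasts (M27-A3) and filamentous fungi (M38-A2). Read-outs: IC50 (concentration giving 50% growth inhibition), MIC, and MFC (minimum fungicidal concentration), all in μg/mL. Assay done twice in triplicate.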
In general terms: Broth dilution looks for growth in wells or tubes with falling amounts of substance.

Series [2] has as its system Cryptococcus neoformans. As to the kind of experiment: Antifungal activity against Cryptococcus neoformans ATCC 34664 after 24 to 36 hrs by broth microdilution method. In kind it is functional, organism-based. In a few lines:
as §1

Series [3] relates to Candida albicans. As to the kind of experiment: Antifungal activity against Candida albicans ATCC 10231 after 72 hrs by broth microdilution method. The settings on record: ATCC 10231, 72 h. In kind it is functional. In a few lines: as §1
Series [4] concerns Aspergillus niger. As to the kind of experiment: Antifungal activity against Aspergillus niger ATCC 10578 after 72 hrs by broth microdilution method. In kind it is functional. The settings on record: ATCC 10578, 72 h. In a few lines:
as §1

The test system of series [5] is Candida albicans. The series is described as follows: Antifungal activity against Candida albicans ATCC 24433 after 72 hrs by broth microdilution method. In kind it is functional. The settings on record: ATCC 24433, 72 h. The gist of the method: as §1
In series [6] the test system is Nakaseomyces glabratus. As to the kind of experiment: Antifungal activity against Candida glabrata NCYC 388 after 72 hrs by broth microdilution method. The settings on record: NCYC 388, 72 h. In kind it is functional. In a few lines:
as §1

In series [7] the test system is Candida albicans. The series is described as follows: Antifungal activity against Candida albicans ATCC 24433 after 24 to 36 hrs by broth microdilution method. In kind it is functional, organism-based. In a few lines:
as §1

The test system of series [8] is Nakaseomyces glabratus. As to the kind of experiment: Antifungal activity against Candida glabrata NCYC 388 after 24 to 36 hrs by broth microdilution method. In kind it is functional, organism-based. The gist of the method:
as §1

The subject of series [9] is Candida tropicalis. As to the kind of experiment: Antifungal activity against Candida tropicalis ATCC 750 after 24 to 36 hrs by broth microdilution method. In kind it is functional, organism-based. The gist of the method:
as §1

Series [10] deals with Candida tropicalis. The series is described as follows: Antifungal activity against Candida tropicalis ATCC 750 after 72 hrs by broth microdilution method. In kind it is functional. The settings on record: ATCC 750, 72 h. The gist of the method: as §1
In series [11] the test system is Cryptococcus neoformans. The series is described as follows: Antifungal activity against Cryptococcus neoformans ATCC 34664 after 72 hrs by broth microdilution method. In kind it is functional. The settings on record: ATCC 34664, 72 h. The gist of the method: as §1
The test system of series [12] is Aspergillus niger. The series is described as follows: Antifungal activity against Aspergillus niger ATCC 10578 after 48 hrs by broth microdilution method. In kind it is functional, organism-based. The settings on record: ATCC 10578, 48 h. The gist of the method: as §1
Series [13] is described as follows: Metabolic stability in human liver microsomes after 30 mins by LC-MS/MS analysis. In kind it is ADME. The settings on record: read-out: Stability. In a few lines: (§2)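 Test compounds were incubated 30 min with liver microsomes (human or mouse, per line), and values are reported as % metabolic stability after 30 min.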
(In general: Microsomes from liver hold many membrane-bound enzymes, among them those of drug oxidation.)

The nature of series [14]: Metabolic stability in mouse liver microsomes after 30 mins by LC-MS/MS analysis. In kind it is ADME. The settings on record: read-out: Stability. In a few lines: as §2

For the compound `CCC(C)(C)c1ccc(CC(C)CN2CC[Si](C)(C)CC2)cc1` (configuration not stated), the 50% inhibitory concentration (IC50) – broadly, the concentration needed to halve the response being measured – with Candida albicans [1] was 0.28 µg/mL (≈ 0.844 µM); in the series with Cryptococcus neoformans [2], 1.4 µg/mL (≈ 4.22 µM); with Candida albicans [7] it was 1.68 µg/mL (≈ 5.07 µM); in the series on Nakaseomyces glabratus [8], 1.47 µg/mL (≈ 4.43 µM); in the series with Candida tropicalis [9], 13.8 µg/mL (≈ 41.6 µM); in the series with Aspergillus niger [12], 0.16 µg/mL (≈ 0.482 µM). Moreover, the MIC (usually the smallest concentration in the dilution series that meets the test's criterion for growth inhibition) with Candida albicans [1] was determined as 0.5 µg/mL (≈ 1.51 µM); in the series on Cryptococcus neoformans [2], 2 µg/mL (≈ 6.03 µM); in the series with Candida albicans [7], 4 µg/mL (≈ 12.1 µM); against Nakaseomyces glabratus [8], 4 µg/mL (≈ 12.1 µM); against Candida tropicalis [9] it was 64 µg/mL (≈ 193 µM); in the series on Aspergillus niger [12] it was 0.5 µg/mL (≈ 1.51 µM). Further, the MFC – broadly, the smallest concentration meeting the test's criterion for killing the fungus – against Candida albicans [3] was 64 µg/mL (≈ 193 µM); against Aspergillus niger [4], 64 µg/mL (≈ 193 µM); in the series on Candida albicans [5], 16 µg/mL (≈ 48.2 µM); with Nakaseomyces glabratus [6], 4 µg/mL (≈ 12.1 µM); against Candida tropicalis [10], 256 µg/mL (≈ 772 µM); in the series with Cryptococcus neoformans [11], 4 µg/mL (≈ 12.1 µM).
Regarding `CC(Cc1ccc(C(C)(C)C)cc1)C(=O)N1CC[Si](C)(C)CC1` (configuration not stated), the minimal inhibitory concentration (MIC) with Candida albicans [1], in the series with Cryptococcus neoformans [2], against Candida albicans [7], with Nakaseomyces glabratus [8], in the series with Candida tropicalis [9] and in the series with Aspergillus niger [12] was no less than 256 µg/mL in each case. Also, the MFC against Candida albicans [3], in the series on Aspergillus niger [4], in the series with Candida albicans [5], against Nakaseomyces glabratus [6], in the series on Candida tropicalis [10] and with Cryptococcus neoformans [11] was no less than 256 µg/mL each time.
For `CC(Cc1ccc([Si](C)(C)C)cc1)CN1CCS(=O)(=O)CC1` (configuration not stated), the MIC against Candida albicans [1], against Cryptococcus neoformans [2], against Candida albicans [7], in the series on Nakaseomyces glabratus [8], with Candida tropicalis [9] and against Aspergillus niger [12] was no less than 256 µg/mL each time. The MFC with Candida albicans [3], in the series on Aspergillus niger [4], in the series on Candida albicans [5], in the series with Nakaseomyces glabratus [6], in the series with Candida tropicalis [10] and against Cryptococcus neoformans [11] was no less than 256 µg/mL in each case.
As for `CCN(CC)CC(C)Cc1ccc([Si](C)(C)C)cc1` (configuration not stated), the half-maximal inhibitory concentration (IC50) with Candida albicans [1] is 0.57 µg/mL (≈ 2.05 µM); in the series with Cryptococcus neoformans [2] it was 1.5 µg/mL (≈ 5.4 µM); in the series on Candida albicans [7], 3.75 µg/mL (≈ 13.5 µM); with Nakaseomyces glabratus [8] it was 1.85 µg/mL (≈ 6.67 µM); with Candida tropicalis [9], 4.85 µg/mL (≈ 17.5 µM); with Aspergillus niger [12] it was 64 µg/mL (≈ 231 µM). The minimal inhibitory concentration (MIC) was found to be 2 µg/mL (≈ 7.21 µM) in the series with Candida albicans [1]; 4 µg/mL (≈ 14.4 µM) with Cryptococcus neoformans [2]; 8 µg/mL (≈ 28.8 µM) in the series with Candida albicans [7]; 4 µg/mL (≈ 14.4 µM) in the series with Nakaseomyces glabratus [8]; 16 µg/mL (≈ 57.7 µM) in the series on Candida tropicalis [9]; 256 µg/mL (≈ 922 µM) against Aspergillus niger [12]. For the same compound, the minimal fungicidal concentration (MFC) against Candida albicans [3] was 4 µg/mL (≈ 14.4 µM); against Aspergillus niger [4] it was greater than 256 µg/mL; in the series with Candida albicans [5], 32 µg/mL (≈ 115 µM); with Nakaseomyces glabratus [6], greater than 256 µg/mL; against Candida tropicalis [10] it was 256 µg/mL (≈ 922 µM); against Cryptococcus neoformans [11], 32 µg/mL (≈ 115 µM).
Consider `CC(Cc1ccc(C(C)(C)C)cc1)C(=O)NC[Si](C)(C)c1ccccc1` (configuration not stated), for which the minimal inhibitory concentration (MIC) in the series on Candida albicans [1], in the series with Cryptococcus neoformans [2], in the series on Candida albicans [7], with Nakaseomyces glabratus [8], in the series with Candida tropicalis [9] and against Aspergillus niger [12] was no less than 256 µg/mL each time. Further, the MFC against Candida albicans [3], in the series with Aspergillus niger [4], in the series with Candida albicans [5], in the series with Nakaseomyces glabratus [6], in the series with Candida tropicalis [10] and against Cryptococcus neoformans [11] was no less than 256 µg/mL each time.
For `CC(Cc1ccc([Si](C)(C)C)cc1)CN1CCOCC1` (configuration not stated), the IC50 worked out at 0.26 µg/mL (≈ 0.892 µM) with Candida albicans [1]; 0.125 µg/mL (≈ 0.429 µM) with Cryptococcus neoformans [2]; 0.74 µg/mL (≈ 2.54 µM) in the series with Candida albicans [7]; 0.144 µg/mL (≈ 0.494 µM) with Nakaseomyces glabratus [8]; 0.5 µg/mL (≈ 1.72 µM) in the series with Candida tropicalis [9]; 106 µg/mL (≈ 363 µM) with Aspergillus niger [12]. For the same compound, the minimal inhibitory concentration (MIC) in the series on Candida albicans [1] was 0.5 µg/mL (≈ 1.72 µM); with Cryptococcus neoformans [2] it was 0.5 µg/mL (≈ 1.72 µM); against Candida albicans [7], 1 µg/mL (≈ 3.43 µM); with Nakaseomyces glabratus [8] it was 0.5 µg/mL (≈ 1.72 µM); in the series on Candida tropicalis [9] it was 8 µg/mL (≈ 27.4 µM); against Aspergillus niger [12], 128 µg/mL (≈ 439 µM). Also, the values for the remaining at 0.5 h in [13] and in series [14] were 26% and 5.1%, respectively. The minimal fungicidal concentration (MFC) in the series on Candida albicans [3] was 8 µg/mL (≈ 27.4 µM); with Aspergillus niger [4], greater than 256 µg/mL; with Candida albicans [5], 8 µg/mL (≈ 27.4 µM); against Nakaseomyces glabratus [6] it was 16 µg/mL (≈ 54.9 µM); against Candida tropicalis [10], 16 µg/mL (≈ 54.9 µM); against Cryptococcus neoformans [11] it was 2 µg/mL (≈ 6.86 µM).
